2 molecules from ChEMBL document CHEMBL4011617, “Ugi Reaction-Derived α-Acyl Aminocarboxamides Bind to Phosphatidylinositol 3-Kinase-Related Kinases, Inhibit HSF1-Dependent Heat Shock Response, and Induce Apoptosis in Multiple Myeloma Cells” (J Med Chem, 2017) can be followed below.

Structures are written as SMILES. Calls of active or inactive are those of the source. No cut-off for these calls is given here.

The test system of one assay is INA-6. Put plainly: Inhibition of heat shock response in human INA-6 cells assessed as reduction in HSF-1 mediated upregulation of the heat shock protein HSP27 at 50 uM preincubated for 4 hrs followed by HSP90 inhibitor and HSR inducer NVP-AUY922 addition measured after 4 hrs by ELISA. In kind it is functional, cell-based.
Assay [1] has as its target CCR4-NOT transcription complex subunit 6-like (Homo sapiens) (UniProt Q96LI5). In words: Binding affinity to CCR4-NOT transcription complex subunit 6-like in human INA-6 cells after 3 hrs by nanoLC-MS/MS method. The class given is cell-based. The essentials: (§1)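 The biotinylated inhibitor was loaded on streptavidin beads, with empty beads as the control. Eluates were trypsin-digested and run by nanoLC-MS/MS. Inhibitor/control ratios came from label-free quantification, taken as medians of five biological replicates. Enrichment was called at Benjamini-Hochberg-adjusted limma p < 0.02.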

Assay [2] has as its target CCR4-NOT transcription complex subunit 7 (Homo sapiens) (UniProt Q9UIV1). Put plainly: Binding affinity to CCR4-NOT transcription complex subunit 7 in human INA-6 cells after 3 hrs by nanoLC-MS/MS method. In kind it is cell-based. An outline of the steps:
as §1

Assay [3] has as its target CCR4-NOT transcription complex subunit 10 (Homo sapiens) (UniProt Q9H9A5). Put plainly: Binding affinity to CCR4-NOT transcription complex subunit 10 in human INA-6 cells after 3 hrs by nanoLC-MS/MS method. The class given is cell-based. The essentials: as §1
The target of assay [4] is CCR4-NOT transcription complex subunit 11 (Homo sapiens) (UniProt Q9UKZ1). In words: Binding affinity to CCR4-NOT transcription complex subunit 11 in human INA-6 cells after 3 hrs by nanoLC-MS/MS method. In kind it is cell-based. An outline of the steps: as §1
Assay [5] has as its target Survival of motor neuron-related-splicing factor 30 (Homo sapiens) (UniProt O75940). Put plainly: Binding affinity to survival of motor neuron-related-splicing factor 30 in human INA-6 cells after 3 hrs by nanoLC-MS/MS method. The class given is cell-based. An outline of the steps:
as §1

The target of assay [6] is Mitogen-activated protein kinase kinase kinase 5 (Homo sapiens) (UniProt Q99683). Put plainly: Binding affinity to MAP3K5 in human INA-6 cells after 3 hrs by nanoLC-MS/MS method. In kind it is cell-based. The essentials:
as §1

Assay [7] has as its target Mitogen-activated protein kinase kinase kinase 6 (Homo sapiens) (UniProt O95382). In words: Binding affinity to MAP3K6 in human INA-6 cells after 3 hrs by nanoLC-MS/MS method. In kind it is cell-based. The essentials:
as §1

In assay [8] the target is Programmed cell death protein 6 (Homo sapiens) (UniProt O75340). In words: Binding affinity to PDCD6 protein in human INA-6 cells after 3 hrs by nanoLC-MS/MS method. The class given is cell-based. An outline of the steps:
as §1

Assay [9] deals with Serine/threonine-protein phosphatase 6 regulatory subunit 3 (Homo sapiens) (UniProt Q5H9R7). In words: Binding affinity to serine/threonine-protein phosphatase 6 regulatory subunit 3 in human INA-6 cells after 3 hrs by nanoLC-MS/MS method. The class given is cell-based. An outline of the steps: as §1
Assay [10] has as its target Serine/threonine-protein kinase ATR (Homo sapiens) (UniProt Q13535). Put plainly: Binding affinity to ATR protein in human INA-6 cells after 3 hrs by nanoLC-MS/MS method. In kind it is cell-based. An outline of the steps:
as §1

The target in assay [11] is Serine/threonine-protein kinase mTOR (Homo sapiens) (UniProt P42345). Put plainly: Binding affinity to mTOR protein in human INA-6 cells after 3 hrs by nanoLC-MS/MS method. The class given is cell-based. The essentials: as §1
The target of assay [12] is Exportin-T (Homo sapiens) (UniProt O43592). In words: Binding affinity to XPOT protein in human INA-6 cells after 3 hrs by nanoLC-MS/MS method. In kind it is cell-based. An outline of the steps:
as §1

The target in assay [13] is Serine/threonine-protein phosphatase 6 regulatory subunit 1 (Homo sapiens) (UniProt Q9UPN7). In words: Binding affinity to PP6R1 protein in human INA-6 cells after 3 hrs by nanoLC-MS/MS method. The class given is cell-based. The essentials:
as §1

For assay [14], the target named is Protein MON2 homolog (Homo sapiens) (UniProt Q7Z3U7). Put plainly: Binding affinity to MON2 protein in human INA-6 cells after 3 hrs by nanoLC-MS/MS method. The class given is cell-based. An outline of the steps: as §1
For assay [15], the target named is Protein CIP2A (Homo sapiens) (UniProt Q8TCG1). In words: Binding affinity to CIP2A protein in human INA-6 cells after 3 hrs by nanoLC-MS/MS method. In kind it is cell-based. The essentials:
as §1

Assay [16] has as its target Conserved oligomeric Golgi complex subunit 1 (Homo sapiens) (UniProt Q8WTW3). Put plainly: Binding affinity to COG1 in human INA-6 cells after 3 hrs by nanoLC-MS/MS method. The class given is cell-based. The essentials:
as §1

For assay [17], the target named is Conserved oligomeric Golgi complex subunit 3 (Homo sapiens) (UniProt Q96JB2). Put plainly: Binding affinity to COG3 in human INA-6 cells after 3 hrs by nanoLC-MS/MS method. The class given is cell-based. An outline of the steps: as §1
Assay [18] concerns the target DNA-dependent protein kinase catalytic subunit (Homo sapiens) (UniProt P78527). In words: Binding affinity to PRKDC protein in human INA-6 cells after 3 hrs by Western blot method. The class given is cell-based. An outline of the steps: (§2)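 INA-6 lysate was incubated with compound-coupled streptavidin beads or with beads only as the control. Captured-protein eluates were Western blotted with specific antibodies against DNA-PK, ATM, ATR or mTOR. H2AX staining or Ponceau S served as loading controls.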
On the technique in general: A western blot detects proteins with antibodies after separation by electrophoresis.

Assay [19] addresses Serine-protein kinase ATM (Homo sapiens) (UniProt Q13315). Put plainly: Binding affinity to ATM protein in human INA-6 cells after 3 hrs by Western blot method. In kind it is cell-based. The essentials:
as §2

Assay [20] addresses Serine/threonine-protein kinase ATR (Homo sapiens) (UniProt Q13535). In words: Binding affinity to ATR protein in human INA-6 cells after 3 hrs by Western blot method. The class given is cell-based. An outline of the steps:
as §2

Assay [21] deals with Serine/threonine-protein kinase mTOR (Homo sapiens) (UniProt P42345). Put plainly: Binding affinity to mTOR protein in human INA-6 cells after 3 hrs by Western blot method. The class given is cell-based. An outline of the steps: as §2

Sequence of Serine/threonine-protein kinase ATR (Homo sapiens) (Q13535 whole entry, looked up): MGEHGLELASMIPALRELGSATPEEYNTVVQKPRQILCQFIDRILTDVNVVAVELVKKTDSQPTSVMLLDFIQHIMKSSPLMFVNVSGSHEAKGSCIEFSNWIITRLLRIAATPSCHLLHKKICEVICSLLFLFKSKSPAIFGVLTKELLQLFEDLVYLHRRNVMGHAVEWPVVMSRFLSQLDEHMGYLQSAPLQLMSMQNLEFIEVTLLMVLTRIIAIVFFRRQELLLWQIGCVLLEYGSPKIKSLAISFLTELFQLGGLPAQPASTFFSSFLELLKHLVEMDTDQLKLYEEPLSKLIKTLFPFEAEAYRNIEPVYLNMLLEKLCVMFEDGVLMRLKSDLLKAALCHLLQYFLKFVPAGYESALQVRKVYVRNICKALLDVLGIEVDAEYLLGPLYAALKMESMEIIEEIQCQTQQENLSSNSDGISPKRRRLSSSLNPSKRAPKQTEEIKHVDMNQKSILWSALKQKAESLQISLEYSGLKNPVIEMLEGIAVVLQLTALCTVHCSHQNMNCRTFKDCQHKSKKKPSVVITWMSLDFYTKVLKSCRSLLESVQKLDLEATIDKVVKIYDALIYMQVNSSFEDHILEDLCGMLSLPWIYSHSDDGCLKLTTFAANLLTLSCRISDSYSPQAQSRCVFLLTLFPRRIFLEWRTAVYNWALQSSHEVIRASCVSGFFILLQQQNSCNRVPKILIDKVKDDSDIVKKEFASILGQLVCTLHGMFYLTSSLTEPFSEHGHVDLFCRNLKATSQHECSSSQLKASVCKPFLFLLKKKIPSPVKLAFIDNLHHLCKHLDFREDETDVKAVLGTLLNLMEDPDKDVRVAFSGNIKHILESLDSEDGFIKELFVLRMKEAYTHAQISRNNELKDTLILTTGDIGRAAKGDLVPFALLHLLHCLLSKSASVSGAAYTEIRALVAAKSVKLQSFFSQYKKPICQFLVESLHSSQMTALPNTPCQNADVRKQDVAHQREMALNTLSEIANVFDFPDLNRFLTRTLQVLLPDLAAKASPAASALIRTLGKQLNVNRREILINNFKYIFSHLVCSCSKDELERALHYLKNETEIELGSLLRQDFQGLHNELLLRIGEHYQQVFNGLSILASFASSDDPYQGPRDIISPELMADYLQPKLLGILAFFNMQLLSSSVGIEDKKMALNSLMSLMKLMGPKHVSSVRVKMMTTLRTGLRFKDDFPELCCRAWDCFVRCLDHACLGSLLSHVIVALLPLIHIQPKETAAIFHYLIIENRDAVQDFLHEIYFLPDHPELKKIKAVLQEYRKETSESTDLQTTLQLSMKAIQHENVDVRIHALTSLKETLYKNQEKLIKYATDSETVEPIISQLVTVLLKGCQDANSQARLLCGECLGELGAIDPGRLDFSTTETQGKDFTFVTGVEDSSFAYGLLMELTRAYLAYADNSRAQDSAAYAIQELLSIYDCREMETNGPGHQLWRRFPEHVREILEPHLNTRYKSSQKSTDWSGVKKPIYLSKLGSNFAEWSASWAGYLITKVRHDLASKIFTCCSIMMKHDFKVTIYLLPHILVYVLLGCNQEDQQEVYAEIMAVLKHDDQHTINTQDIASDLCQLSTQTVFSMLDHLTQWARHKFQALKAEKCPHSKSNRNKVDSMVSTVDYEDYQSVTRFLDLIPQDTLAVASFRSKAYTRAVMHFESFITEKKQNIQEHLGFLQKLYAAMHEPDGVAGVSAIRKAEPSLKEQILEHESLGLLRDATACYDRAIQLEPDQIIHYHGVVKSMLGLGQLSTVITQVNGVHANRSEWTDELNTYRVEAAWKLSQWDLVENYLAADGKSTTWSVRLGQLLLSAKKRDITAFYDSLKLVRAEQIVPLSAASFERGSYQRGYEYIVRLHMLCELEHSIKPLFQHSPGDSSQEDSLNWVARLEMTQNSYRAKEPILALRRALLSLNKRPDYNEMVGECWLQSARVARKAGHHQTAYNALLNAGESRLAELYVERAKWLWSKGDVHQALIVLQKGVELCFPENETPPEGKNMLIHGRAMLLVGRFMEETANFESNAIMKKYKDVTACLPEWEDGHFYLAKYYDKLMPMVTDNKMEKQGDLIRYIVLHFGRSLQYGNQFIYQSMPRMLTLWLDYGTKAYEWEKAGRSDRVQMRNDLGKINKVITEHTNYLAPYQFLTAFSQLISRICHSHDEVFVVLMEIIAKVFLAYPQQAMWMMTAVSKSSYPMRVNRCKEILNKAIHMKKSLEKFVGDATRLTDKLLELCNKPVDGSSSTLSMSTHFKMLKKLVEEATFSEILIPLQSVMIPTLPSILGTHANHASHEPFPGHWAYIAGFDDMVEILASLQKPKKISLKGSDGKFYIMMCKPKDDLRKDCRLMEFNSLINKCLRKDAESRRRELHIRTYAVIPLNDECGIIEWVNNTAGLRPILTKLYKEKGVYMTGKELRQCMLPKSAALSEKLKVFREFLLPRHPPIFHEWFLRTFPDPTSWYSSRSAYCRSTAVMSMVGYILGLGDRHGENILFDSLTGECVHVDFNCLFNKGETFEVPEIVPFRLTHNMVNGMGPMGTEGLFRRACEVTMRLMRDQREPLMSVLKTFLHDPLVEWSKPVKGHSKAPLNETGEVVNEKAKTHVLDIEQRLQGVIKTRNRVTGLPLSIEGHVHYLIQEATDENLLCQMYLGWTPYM
Sequence of Mitogen-activated protein kinase kinase kinase 5 (Homo sapiens) (Q99683 whole entry): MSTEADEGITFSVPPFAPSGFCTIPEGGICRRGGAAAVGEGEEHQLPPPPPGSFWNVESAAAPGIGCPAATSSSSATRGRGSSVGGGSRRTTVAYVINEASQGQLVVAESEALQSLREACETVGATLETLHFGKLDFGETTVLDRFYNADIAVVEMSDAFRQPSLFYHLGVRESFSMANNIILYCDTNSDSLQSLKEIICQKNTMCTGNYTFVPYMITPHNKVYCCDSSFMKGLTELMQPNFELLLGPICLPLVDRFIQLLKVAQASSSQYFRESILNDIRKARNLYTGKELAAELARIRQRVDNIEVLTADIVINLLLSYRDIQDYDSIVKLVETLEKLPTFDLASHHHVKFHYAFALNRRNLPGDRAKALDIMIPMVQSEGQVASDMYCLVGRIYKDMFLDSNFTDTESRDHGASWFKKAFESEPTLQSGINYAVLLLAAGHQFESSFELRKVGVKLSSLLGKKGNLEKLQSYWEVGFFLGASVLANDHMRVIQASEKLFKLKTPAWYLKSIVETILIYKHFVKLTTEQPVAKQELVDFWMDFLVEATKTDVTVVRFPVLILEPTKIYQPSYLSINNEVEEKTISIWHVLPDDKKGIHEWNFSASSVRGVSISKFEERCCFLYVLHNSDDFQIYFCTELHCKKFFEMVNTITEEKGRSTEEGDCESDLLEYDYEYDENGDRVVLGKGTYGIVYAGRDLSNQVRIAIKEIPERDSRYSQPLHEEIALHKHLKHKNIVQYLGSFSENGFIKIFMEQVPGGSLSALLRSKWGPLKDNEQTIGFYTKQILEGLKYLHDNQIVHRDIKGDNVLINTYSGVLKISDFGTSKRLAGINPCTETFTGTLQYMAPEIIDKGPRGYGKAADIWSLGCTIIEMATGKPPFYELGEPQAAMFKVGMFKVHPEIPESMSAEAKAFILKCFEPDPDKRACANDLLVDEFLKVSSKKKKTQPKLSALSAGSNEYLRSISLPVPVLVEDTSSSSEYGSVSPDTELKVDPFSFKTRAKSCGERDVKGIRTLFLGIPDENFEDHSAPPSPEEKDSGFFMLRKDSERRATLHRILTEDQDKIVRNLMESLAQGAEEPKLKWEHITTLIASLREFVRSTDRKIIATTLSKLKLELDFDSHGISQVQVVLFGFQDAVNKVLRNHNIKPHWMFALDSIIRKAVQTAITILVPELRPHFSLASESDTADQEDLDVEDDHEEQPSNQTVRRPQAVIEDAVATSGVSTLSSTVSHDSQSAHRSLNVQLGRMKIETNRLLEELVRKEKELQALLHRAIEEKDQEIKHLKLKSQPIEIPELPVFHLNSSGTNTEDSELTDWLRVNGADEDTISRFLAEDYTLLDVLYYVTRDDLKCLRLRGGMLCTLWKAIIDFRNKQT
Sequence of Serine/threonine-protein phosphatase 6 regulatory subunit 3 (Homo sapiens) (Q5H9R7 whole entry): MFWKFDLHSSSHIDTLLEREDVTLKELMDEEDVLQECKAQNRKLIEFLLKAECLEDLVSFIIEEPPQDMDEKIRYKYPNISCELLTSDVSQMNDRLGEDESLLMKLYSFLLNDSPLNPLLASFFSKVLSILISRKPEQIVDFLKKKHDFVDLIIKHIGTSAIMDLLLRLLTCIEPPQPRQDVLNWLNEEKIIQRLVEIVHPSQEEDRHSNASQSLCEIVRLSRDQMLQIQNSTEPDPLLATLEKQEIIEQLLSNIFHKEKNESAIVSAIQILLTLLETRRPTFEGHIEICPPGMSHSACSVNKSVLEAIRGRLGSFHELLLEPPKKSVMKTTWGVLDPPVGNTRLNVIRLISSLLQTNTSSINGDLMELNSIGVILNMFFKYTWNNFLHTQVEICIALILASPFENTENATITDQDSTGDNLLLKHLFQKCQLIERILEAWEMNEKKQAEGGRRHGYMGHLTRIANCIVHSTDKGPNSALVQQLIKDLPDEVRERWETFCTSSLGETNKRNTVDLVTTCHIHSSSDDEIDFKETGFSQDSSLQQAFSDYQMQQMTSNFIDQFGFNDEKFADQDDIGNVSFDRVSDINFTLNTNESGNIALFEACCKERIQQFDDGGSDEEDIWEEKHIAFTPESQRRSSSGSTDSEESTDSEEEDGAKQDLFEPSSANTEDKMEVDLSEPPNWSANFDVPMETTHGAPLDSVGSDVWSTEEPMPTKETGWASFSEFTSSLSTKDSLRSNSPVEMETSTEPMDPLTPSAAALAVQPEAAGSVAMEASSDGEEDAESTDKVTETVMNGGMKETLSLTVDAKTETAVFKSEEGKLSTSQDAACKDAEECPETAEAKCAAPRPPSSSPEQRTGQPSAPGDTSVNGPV
Sequence of Programmed cell death protein 6 (Homo sapiens) (O75340 whole entry): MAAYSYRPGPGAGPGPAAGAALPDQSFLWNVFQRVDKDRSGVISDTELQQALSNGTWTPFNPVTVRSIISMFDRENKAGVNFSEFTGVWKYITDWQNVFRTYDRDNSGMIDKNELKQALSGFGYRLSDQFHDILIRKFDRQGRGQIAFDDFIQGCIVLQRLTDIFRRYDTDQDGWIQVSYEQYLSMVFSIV

As to `O=C(CCCC[C@@H]1SC[C@@H]2NC(=O)N[C@@H]21)NCCOCCOCCNCCOc1ccc(C(C(=O)NCc2ccccc2)N(C(=O)CCc2ccc(O)cc2)C2CC2)cc1` (mixture of isomers), the “heat shock response inhibition (active/not active)” value in the assay with INA-6 was “inactive”. Also, the result in assay [1], in [2], in assay [3], in [4], in assay [5] and in assay [6] was Active. The result in assay [7], in [8], in [9], in [10], in [11] and in [12] was Active. Also, the result in assay [13], in assay [14], in assay [15], in [16], in [17] and in [18] was Active. Moreover, the outcome in assay [19], in [20] and in assay [21] was Active.
On to `O=C(CCCC[C@@H]1SC[C@@H]2NC(=O)N[C@@H]21)NCCOCCOCCNCCOc1ccc(C(C(=O)NCc2ccccc2)N(C(=O)CCc2ccccc2)C2CC2)cc1` (mixture of isomers), for which, in the assay on INA-6, the “heat shock response inhibition (active/not active)” value is “inactive”. For the same molecule, the result in assay [1], in [2], in assay [3], in assay [4], in [5] and in [6] was Active. For the same molecule, the outcome in [7], in assay [8], in [9], in assay [10], in assay [11] and in assay [12] was Active. The outcome in assay [13], in [14], in assay [15], in assay [16] and in assay [17] was Active.
